The nature of one data set: Cytotoxicity, MTT assay. Type of data set: cell-based. As to conditions: human, MRC-5 cells (normal embryonic lung cell line). (Tetrazolium assays rely on reduction of a dye to a coloured formazan, in cell work by metabolically active cells.)
In a further data set the test system is S. aureus ATCC 25923. Kind of data set: Antimicrobial activity, agar dilution method. It is filed as cell-based. As to conditions: Staphylococcus aureus, ATCC25923. In short, it runs like this:
(§1)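 Test compound in DMSO, mixed with Mueller–Hinton broth, two-fold serially diluted, and incorporated into MH agar at final 0.25–256 μg/mL. Agar with 0.5% DMSO served as reagent control. Organisms were grown overnight in MH broth at 37 °C, diluted in normal saline to 0.5 McFarland (1.5×10⁸ CFU/mL), and inoculated onto plates. Plates were incubated at 37 °C for 24–48 h, then MIC was recorded.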
A general note: In agar dilution, organisms are placed on agar that contains the substance at set levels.

A further data set concerns S. aureus ATCC 29213. The data set is described as follows: Antimicrobial activity, agar dilution method. Type of data set: cell-based. As to conditions: Staphylococcus aureus, ATCC29213. In short, it runs like this: as §1
Data set [1] relates to S. epidermidis ATCC 12228. The data set is described as follows: Antimicrobial activity, agar dilution method. It is filed as cell-based. As to conditions: Staphylococcus epidermidis, ATCC12228. In short, it runs like this: as §1
Another data set relates to M. luteus ATCC 10240. The data set is described as follows: Antimicrobial activity, agar dilution method. It is filed as cell-based. As to conditions: Micrococcus luteus, ATCC10240. In short, it runs like this:
as §1

Another data set relates to E. faecalis ATCC 29212. The data set is described as follows: Antimicrobial activity, agar dilution method. It is filed as cell-based. The conditions noted are these: Enterococcus faecalis, ATCC29212. In short, it runs like this:
as §1

The subject of the next data set is E. faecalis ATCC 33186. Kind of data set: Antimicrobial activity, agar dilution method. It is filed as cell-based. The conditions noted are these: Enterococcus faecalis, ATCC33186. In short, it runs like this:
as §1

Data set [2] relates to C. diphtheriae NCTC 10356. The data set is described as follows: Antimicrobial activity, agar dilution method. It is filed as cell-based. As to conditions: Corynebacterium diphtheriae, NCTC10356. In short, it runs like this:
as §1

In the next data set the test system is B. subtilis ATCC 6633. Kind of data set: Antimicrobial activity, agar dilution method. Type of data set: cell-based. The conditions noted are these: Bacillus subtilis, ATCC6633. In short, it runs like this:
as §1

Another data set concerns B. cereus. The data set is described as follows: Antimicrobial activity, agar dilution method. The conditions noted are these: Bacillus cereus. It is filed as cell-based. In short, it runs like this:
as §1

A further data set deals with L. monocytogenes. The data set is described as follows: Antimicrobial activity, agar dilution method. As to conditions: Listeria monocytogenes. It is filed as cell-based. In short, it runs like this:
as §1

A further data set relates to E. coli ATCC 25922. The data set is described as follows: Antimicrobial activity, agar dilution method. Type of data set: cell-based. As to conditions: Escherichia coli, ATCC25922. In short, it runs like this: as §1
The subject of data set [3] is K. pneumoniae ATCC 700603. The data set is described as follows: Antimicrobial activity, agar dilution method. Type of data set: cell-based. The conditions noted are these: Klebsiella pneumoniae, ATCC700603. In short, it runs like this:
as §1

A further data set has as its system S. marcescens ATCC 8100. Kind of data set: Antimicrobial activity, agar dilution method. It is filed as cell-based. As to conditions: Serratia marcescens, ATCC8100. In short, it runs like this: as §1
In data set [4] the test system is S. Typhimurium ATCC 13311. Kind of data set: Antimicrobial activity, agar dilution method. As to conditions: Salmonella enterica, ATCC13311|TYPHIMURIUM
It is filed as cell-based. In short, it runs like this: as §1

Data set [5] has as its system S. Choleraesuis ATCC 10708. The data set is described as follows: Antimicrobial activity, agar dilution method. Type of data set: cell-based. As to conditions: Salmonella enterica, ATCC10708|CHOLERAESUIS
In short, it runs like this:
as §1

In another data set the test system is S. Enteritidis. The data set is described as follows: Antimicrobial activity, agar dilution method. Type of data set: cell-based. As to conditions: Salmonella enterica. In short, it runs like this: as §1
The subject of another data set is S. dysenteriae. The data set is described as follows: Antimicrobial activity, agar dilution method. As to conditions: Shigella dysenteriae. Type of data set: cell-based. In short, it runs like this:
as §1

The subject of the next data set is M. morganii. The data set is described as follows: Antimicrobial activity, agar dilution method. Type of data set: cell-based. The conditions noted are these: Morganella morganii. In short, it runs like this: as §1
Another data set has as its system C. freundii. The data set is described as follows: Antimicrobial activity, agar dilution method. It is filed as cell-based. As to conditions: Citrobacter freundii. In short, it runs like this: as §1
The test system of another data set is P. shigelloides. Kind of data set: Antimicrobial activity, agar dilution method. Type of data set: cell-based. The conditions noted are these: Plesiomonas shigelloides, P. shigelloides; agar dilution.
A further data set concerns A. hydrophila. Kind of data set: Antimicrobial activity, agar dilution method. Type of data set: cell-based. As to conditions: Aeromonas hydrophila. In short, it runs like this:
as §1

Another data set concerns P. aeruginosa ATCC 27853. The data set is described as follows: Antimicrobial activity, agar dilution method. It is filed as cell-based, Pseudomonas aeruginosa. The conditions noted are these: Pseudomonas aeruginosa, ATCC27853. In short, it runs like this:
as §1

A further data set deals with P. stutzeri ATCC 17587. Kind of data set: Antimicrobial activity, agar dilution method. Type of data set: cell-based, Pseudomonas stutzeri. The conditions noted are these: Stutzerimonas stutzeri, ATCC17587. In short, it runs like this: as §1
Data set [6] deals with S. putrefaciens ATCC 8071. Kind of data set: Antimicrobial activity, agar dilution method. It is filed as cell-based. The conditions noted are these: Shewanella putrefaciens, ATCC8071. In short, it runs like this: as §1
Data set [7] deals with A. xylosoxidans ATCC 27061. The data set is described as follows: Antimicrobial activity, agar dilution method. Type of data set: cell-based. The conditions noted are these: Achromobacter xylosoxidans, ATCC27061. In short, it runs like this:
as §1

The test system of a further data set is C. albicans ATCC 90028. Kind of data set: Antimicrobial activity, agar dilution method. As to conditions: Candida albicans, ATCC90028. Type of data set: cell-based. In short, it runs like this:
as §1

The subject of a further data set is S. cerevisiae ATCC 2601. Kind of data set: Antimicrobial activity, agar dilution method. Type of data set: cell-based. As to conditions: Saccharomyces cerevisiae, ATCC2601. In short, it runs like this:
as §1

A further data set deals with Gram-negative bacteria. The data set is described as follows: Antimicrobial activity, agar dilution method, summarised over the group. Type of data set: cell-based. In short, it runs like this:
as §1

Another data set has as its system diploid fungi and yeast. Described as above. It is filed as cell-based, Candida albicans. The conditions noted are these: Saccharomyces cerevisiae, ATCC2601|ATCC90028. In short, it runs like this: as §1
Data set [8] has as its system twenty-seven strains of microorganisms. Type of data set: cell-based. In short, it runs like this: as §1
In the next data set the test system is MRC-5 cell line. The data set is described as follows: Cytotoxicity, MTT assay. It is filed as cell-based. The conditions noted are these: MRC-5 normal cells, MTT.
Data set [9] can be described thus: Antioxidant activity, DPPH radical scavenging assay. Type of data set: biochemical. In short, it runs like this:
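Sample solution (test compound, 1 mg/mL in DMSO) was mixed with 0.1 mM DPPH in methanol and kept 30 min in the dark. Absorbance was read at 517 nm. Radical scavenging activity (%) = [1 − Abs(sample)/Abs(control)] × 100. α-Tocopherol was the positive control.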

The subject of a further data set is P. aeruginosa. The conditions noted are these: anti-biofilm agent; cited from earlier work.
The next data set relates to E. coli. As to conditions: cited from earlier work.

Converted amounts (≈) assume the structure as drawn. Read-outs that look alike come from different tables or passages of the source.

In “Cytotoxicity, MTT assay”, `COc1cccc2c1C(=O)c1c(O)c3c(c(O)c1C2=O)C[C@@](O)(C(=O)CO)C[C@@H]3O[C@H]1C[C@H](N)[C@H](O)[C@H](C)O1` [Doxorubicin] gave an IC50 at 48 h of 0.62 ± 0.03 µM.
As for `Oc1c(I)cc(I)c2cccnc12` [Iodoquinol (7), iodoquinol], the MIC with S. aureus ATCC 25923 is 645 µM (≈ 256 µg/mL); in the data set with S. aureus ATCC 29213 it was 645 µM (≈ 256 µg/mL); in [1] it was 645 µM (≈ 256 µg/mL); in the data set with M. luteus ATCC 10240 it was 322 µM (≈ 128 µg/mL); against E. faecalis ATCC 29212, greater than 645 µM; against E. faecalis ATCC 33186 it was greater than 645 µM. Further, the MIC in data set [2] was greater than 645 µM; against B. subtilis ATCC 6633 it was 80.6 µM (≈ 32 µg/mL); in the data set with B. cereus, 645 µM (≈ 256 µg/mL); in the data set on L. monocytogenes, 645 µM (≈ 256 µg/mL); in the data set with E. coli ATCC 25922, greater than 645 µM; in data set [3], greater than 645 µM. In addition, the MIC is greater than 645 µM against S. marcescens ATCC 8100; greater than 645 µM in [4]; greater than 645 µM in data set [5]; greater than 645 µM in the data set with S. Enteritidis; 645 µM (≈ 256 µg/mL) against S. dysenteriae; greater than 645 µM with M. morganii. In addition, the MIC in the data set on C. freundii was greater than 645 µM; against P. shigelloides, 645 µM (≈ 256 µg/mL); against A. hydrophila, 645 µM (≈ 256 µg/mL); with P. aeruginosa ATCC 27853 it was greater than 645 µM; in the data set on P. stutzeri ATCC 17587, greater than 645 µM; in data set [6] it was 645 µM (≈ 256 µg/mL). Besides, the MIC was greater than 645 µM in data set [7]; 645 µM (≈ 256 µg/mL) in the data set on C. albicans ATCC 90028; greater than 645 µM with S. cerevisiae ATCC 2601; no less than 645 µM in the data set on Gram-negative bacteria; no less than 645 µM against diploid fungi and yeast; no less than 645 µM in data set [8] (most of the bacterial strains / most of the tested microorganisms). For the same compound, the cytotoxicity in words entry in the data set with MRC-5 cell line is listed as “non-cytotoxic”.
Consider `O=[N+]([O-])c1ccc(O)c2ncccc12` [NQ (2), Nitroxoline], for which the MIC in the data set with S. aureus ATCC 25923 came out at 42.1 µM (≈ 8 µg/mL); in the data set on S. aureus ATCC 29213 it was 42.1 µM (≈ 8 µg/mL); in [1], 42.1 µM (≈ 8 µg/mL); against M. luteus ATCC 10240, 10.5 µM (≈ 2 µg/mL); against E. faecalis ATCC 29212, 42.1 µM (≈ 8 µg/mL); in the data set with E. faecalis ATCC 33186, 42.1 µM (≈ 8 µg/mL). Besides, the MIC in [2] is 42.1 µM (≈ 8 µg/mL); in the data set on B. subtilis ATCC 6633, 42.1 µM (≈ 8 µg/mL); in the data set with B. cereus it was 21 µM (≈ 4 µg/mL); in the data set with L. monocytogenes it was 42.1 µM (≈ 8 µg/mL); with E. coli ATCC 25922 it was 21 µM (≈ 4 µg/mL); in data set [3], 84.1 µM (≈ 16 µg/mL). The MIC against S. marcescens ATCC 8100 is 21 µM (≈ 4 µg/mL); in [4], 21 µM (≈ 4 µg/mL); in [5], 84.1 µM (≈ 16 µg/mL); in the data set on S. Enteritidis, 21 µM (≈ 4 µg/mL); against S. dysenteriae, 21 µM (≈ 4 µg/mL); in the data set with M. morganii, 42.1 µM (≈ 8 µg/mL). Moreover, the MIC came out at 21 µM (≈ 4 µg/mL) in the data set on C. freundii; 42.1 µM (≈ 8 µg/mL) in the data set on P. shigelloides; 5.26 µM (≈ 1 µg/mL) against A. hydrophila; 84.1 µM (≈ 16 µg/mL) in the data set with P. aeruginosa ATCC 27853; 10.5 µM (≈ 2 µg/mL) in the data set on P. stutzeri ATCC 17587; 10.5 µM (≈ 2 µg/mL) in [6]. Moreover, the MIC was 21 µM (≈ 4 µg/mL) in data set [7]; 42.1 µM (≈ 8 µg/mL) against C. albicans ATCC 90028; 42.1 µM (≈ 8 µg/mL) with S. cerevisiae ATCC 2601; 5.26 to 84.1 µM (≈ 1 to 16 µg/mL) in the data set with Gram-negative bacteria; 5.26 to 84.1 µM (≈ 1 to 16 µg/mL) in data set [8] (both the Gram-positive and Gram-negative bacteria); 84.14 to 168.28 µM in the data set on P. aeruginosa. Moreover, in the data set with E. coli, the MIC was 42.07 µM (≈ 8 µg/mL). Further, the “antioxidant activity in words” value in data set [9] was “inactive antioxidants”. Moreover, the IC50 at 48 h in the data set “Cytotoxicity, MTT assay” came to 88.1 ± 2.11 µM.
On to `Cc1c(C)c2c(c(C)c1O)CC[C@@](C)(CCC[C@H](C)CCC[C@H](C)CCCC(C)C)O2` [α-tocopherol, α-Tocopherol], for which the IC50 in data set [9] (read-out: RSA IC50, 30 min, 517 nm) stood at 13.5 µM.

In general, IC50 refers to the point on the concentration scale where inhibition reaches its midpoint.

The record behind these values is paper PMC5689172 (Biochemistry and Biophysics Reports, 2016).
